Source: PubChem (several laboratories)
Hits are enriched below; roughly 6.7% of the tested compounds scored in any of these assays.
GRIN3A LBD mod: modulates the human NR3A ligand-binding domain; 2.5% of 340,000 active; Tm shift relative to glycine control, % at 25 µM; NR3A LBD differential scanning fluorimetry, Tm shift; 0% = protein alone, 100% = glycine-bound protein; AID 1259313;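 active = melting temperature shift of at least 10% of the positive control shift, at one fixed dose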
CSC inhib: cancer stem cell inhibition; 1.1% of 300,000 active; inhibition, % at 7.5 µM; cancer stem cell-like cells viability, luminescence; AID 2717; in the data active = inhibition above about 75%; inconclusive = no clear call, values can overlap the other calls; tested in HMLE shEcad cells
CHOP inhibitor: blocks CHOP induction under ER stress. 3.8% of 220,000 active. inhibition, % at 10 µM. CHO-K1 CHOP-promoter luciferase, tunicamycin-induced, 15-18 h. AID 2732;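 active = compounds that reduced the stress-induced luciferase reporter signal by more than about 70% of percent inhibition, limit read from the data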;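 also: 0% = tunicamycin plus vehicle and 100% = wells without tunicamycin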
T cruzi inh: T. cruzi replication inhibition. inhibition, % (no concentration beside the values). 1.4% of 300,000 active. T. cruzi beta-gal in NIH3T3, luminescence, 90 h;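 active = mean inhibition across valid replicates above about 55%, limit read from the data; inconclusive = mean below that limit but half or more replicates reach it; inactive = mean below it, under half of replicates reach it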;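 also: signal also drops with host cell toxicity which is not excluded here; 0% = plate median of DMSO wells and 100% = zero luminescence signal; higher percent means less beta-gal luminescence so fewer parasites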
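System: mouse NIH/3T3 fibroblasts infected with β-gal-expressing T. cruzi Tulahuen C4 / Input: NIH/3T3 cells, 5,000 per well / Buffer or medium: Low-serum DMEM with 2% FBS / Probe or stimulus: 5000 reporter trypomastigotes per well / Schedule: ≥90 h infection period, 3 h prior cell attachment / Measured by: GalScreen luminescence, 60 min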
Beta apoptosis: blocks beta cell apoptosis | INS-1E cytokine-induced death, ATP luminescence, 48 h; percent of positive-control rescue, neutral wells zero | protection from apoptosis, % (no concentration beside the values) | 0.8% of 300,000 active | AID 435005;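 active = Every replicate reaches about 75%, or at least half do and their mean reaches it too, limit read from the data; inconclusive = At least half of replicates reach the limit but their mean does not; inactive = Under half of replicates reach the limit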;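 also: 0% = cytokine-treated negative control wells and 100% = positive control rescue; higher means more ATP so stronger rescue from cytokine killing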
PREPL inh: inhibitors of human prolyl oligopeptidase-like enzyme PREPL | Q4J6C6 | recombinant PREPL, fluorescence polarization activity-based probe | inhibition, % at 5.96 µM | 0.68% of 320,000 active; in the data active = inhibition above about 43%;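 also: 0% = enzyme with DMSO and 100% = wells lacking enzyme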
Target sequence (Q4J6C6 whole entry, looked up): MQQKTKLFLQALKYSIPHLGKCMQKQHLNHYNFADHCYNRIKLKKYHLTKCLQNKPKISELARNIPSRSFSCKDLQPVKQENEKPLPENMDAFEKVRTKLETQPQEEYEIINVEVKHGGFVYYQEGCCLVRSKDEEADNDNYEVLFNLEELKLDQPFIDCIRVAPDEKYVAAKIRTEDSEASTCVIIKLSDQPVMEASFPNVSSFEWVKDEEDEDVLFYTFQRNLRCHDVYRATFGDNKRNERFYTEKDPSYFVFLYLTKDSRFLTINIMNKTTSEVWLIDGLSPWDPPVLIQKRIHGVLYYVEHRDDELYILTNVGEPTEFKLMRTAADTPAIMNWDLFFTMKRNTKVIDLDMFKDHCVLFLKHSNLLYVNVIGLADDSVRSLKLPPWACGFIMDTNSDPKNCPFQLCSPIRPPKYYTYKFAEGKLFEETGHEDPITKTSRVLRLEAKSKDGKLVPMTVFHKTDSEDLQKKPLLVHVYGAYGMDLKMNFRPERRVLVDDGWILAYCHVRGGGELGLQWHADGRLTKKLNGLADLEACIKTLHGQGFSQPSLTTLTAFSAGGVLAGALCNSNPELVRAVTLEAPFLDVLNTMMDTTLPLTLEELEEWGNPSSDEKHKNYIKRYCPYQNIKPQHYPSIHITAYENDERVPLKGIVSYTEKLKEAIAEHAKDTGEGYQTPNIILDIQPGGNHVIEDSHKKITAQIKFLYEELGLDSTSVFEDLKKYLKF
The depositor's hits bear a star; ? = inconclusive; · = no result shown.

SMILES | GRIN3A LBD mod | CSC inhib | CHOP inhibitor | T cruzi inh | Beta apoptosis | PREPL inh
Cc1cc2[nH]c(=O)c(=O)[nH]c2cc1S(=O)(=O)Nc1cccc(C)c1C | -4 | -1 | · | -11 | 1 | 4
CCOC(=O)C1=C(c2ccccc2)OC(N)=C(C#N)C1c1cccnc1 (configuration not stated) | -1 | -15 | -8 | -5 | -11 | -1
O=C(CN1CCN(S(=O)(=O)c2ccccc2)CC1)Nc1ccc(Cl)c([N+](=O)[O-])c1 | -1 | 7 | · | 27 | -3 | -1
CC1CCN(S(=O)(=O)c2ccc(NC(=O)Cn3nnc(-c4ccccc4F)n3)cc2)CC1 | 6 | 11 | 62 | 69* | 4 | -1
COc1cc2cc(NC(C)=O)cc(NCc3ccccc3)c2cc1OC | 12* | -13 | · | 3 | 2 | ·
CN(C)c1cc(Cl)c2nonc2c1N | -1 | 2 | 11 | -3 | 8 | 5
Cc1cc(NC(=O)c2ccc(Br)o2)ccc1NC(=O)c1ccco1 | -14 | 28 | · | 3 | 3 | -2
O=C(NCc1cccnc1)Nc1ccc(Cl)cc1 | 1 | -7 | · | -3 | -3 | -7
CC(=O)Nc1ccc(Nc2nc(-c3sc(NC(C)=O)nc3C)cs2)cc1 | -1 | 2 | · | -4 | -12 | 5
O=C(COC(=O)[C@H](Cc1c[nH]c2ccccc12)NC(=O)c1ccc(Cl)cc1)Nc1ccc2c(c1)OCO2 | 20* | -8 | 82* | -10 | -7 | 26
CCCC(=O)Nc1ccc(-c2nc3cc(C)ccc3o2)cc1 | 14* | 48 | 50 | 14 | -2 | -4
CCCCN(CC)S(=O)(=O)c1ccc(C(=O)Nc2nnc(-c3cccs3)o2)cc1 | -3 | 41 | · | 63* | 1 | 9
CCc1ccc(CSc2nccn2-c2ccccc2)cc1 | -7 | -2 | 72* | -30 | -4 | 2
C=CCn1c(=O)c2c3c(sc2n2c(Nc4ccc(C(=O)OCC)cc4)nnc12)CCCC3 | 0 | · | 88* | 24 | -1 | -4
CC(C)CCNC(=O)NC(=O)CSc1ncccn1 | -2 | -4 | -3 | -7 | 0 | 19
CCOc1cccc(NC(=O)C2CC(=O)N(C)C(=Nc3cccc(F)c3)S2)c1 (configuration not stated) | · | 0 | 91* | 26 | -10 | -10
CCc1ccc(N=c2c([N+](=O)[O-])nn(-c3ccc4c(c3)OCCO4)n2O)cc1 | -6 | · | 9 | 62* | 7 | 3
CNc1nc(SC(C)C(=O)Nc2ccc(Cl)c(Cl)c2)nc(N2CCOCC2)n1 (configuration not stated) | -6 | -4 | 56 | 16 | -1 | -2
COCCn1c(SCC(=O)NC(C)c2ccc(F)cc2)nc2ccccc21 (configuration not stated) | 4 | -10 | · | 5 | -6 | -5
O=c1c2ccccc2sn1-c1ccc(F)cc1 | 4 | 22 | · | · | 6 | 24
Cc1ccc(S(=O)(=O)N2CCN(c3nccnc3C#N)CC2)cc1 | -1 | -12 | 16 | -1 | -6 | -10
Cc1ccc(NC(=O)C2OCCc3ccccc32)cc1 (configuration not stated) | 0 | -4 | 29 | -2 | 3 | 0
Cc1cc2[nH]c3c4ccccc4nc(C)c3c2cc1C | 10* | · | · | · | · | ·
COc1ccc(Cl)cc1Nc1ncnc2sc(C)c(S(=O)(=O)N3CCC(C)CC3)c12 | 10* | 13 | 16 | -19 | -1 | 9
Cc1c(N=c2c(=O)c3ccccc3c2=O)c(=O)n(-c2ccccc2)n1C | · | -21 | -20 | -3 | -6 | 43*
SMILES | GRIN3A LBD mod | CSC inhib | CHOP inhibitor | T cruzi inh | Beta apoptosis | PREPL inh
CCOC(=O)C1=C(NC(=S)NC(=O)c2ccccc2)c2ccccc2CC1C(C)C (configuration not stated) | 4 | -3 | 89* | 13 | 3 | -2
COc1ccc(NC(=O)CC2C(=O)N(C)C(=S)N2Cc2ccc3c(c2)OCO3)cc1 (configuration not stated) | 14* | · | 18 | 4 | -6 | -6
COc1ccc(-n2c(-c3ccc(Br)cc3)c[n+]3c2CCCCC3)cc1 | 5 | 18 | 11 | 66* | 111* | 10
CCCC(=O)Nc1cc(-c2nnc(OC)c3ccccc23)ccc1N1CCCCC1 | · | -7 | 72* | 45 | -7 | 3
CCOc1cccc(-c2nc(C(N)=O)c3[nH]c(=O)n(-c4cccc(Cl)c4)c3n2)c1O | 3 | 0 | 95* | 6 | -1 | 12
COc1ccccc1NC(=O)CC1C(=O)NCCN1C(=O)Nc1ccc(Cl)c(Cl)c1 (configuration not stated) | 12* | 14 | 42 | -13 | -9 | 10
CC(C)NC(=O)CC(c1ccccc1)c1cc(Br)ccc1O (configuration not stated) | -3 | 6 | 23 | -5 | -3 | -1
COc1ccc(-n2nnc3c(=O)n(CC(=O)N4CCCc5ccccc54)cnc32)cc1 | 12* | -18 | · | -7 | -11 | -7
CC1CCc2c(sc(NC(=O)Cn3cnc([N+](=O)[O-])n3)c2C(N)=O)C1 (configuration not stated) | -3 | 4 | 39 | 68* | 0 | 1
Cc1ccc(OC(C)C(=O)Nc2ccc(S(=O)(=O)Nc3cc(C)on3)cc2)cc1 (configuration not stated) | 16* | · | -14 | -3 | · | -2
CC(Oc1cccc(Cl)c1)C(=O)Nc1nc(-c2ccccn2)cs1 (configuration not stated) | -6 | 71 | · | 60* | · | -12
CC(=O)Nc1ccc(NC(=O)C2CCCN2/C=C/C(=O)C(F)(F)F)cc1 (configuration not stated) | 1 | -14 | 25 | -1 | -3 | 5
CN(C)c1nc(N)ncc1-c1ccc(Oc2ccccc2)cc1 | 0 | -8 | · | 70* | 3 | 7
CCOc1ccc2nc(NC(=O)c3ccc(S(=O)(=O)N4CCOCC4)cc3)sc2c1 | 29* | 3 | 25 | -21 | -1 | -2
CCOC(=O)c1sc(NC(=O)CSc2nnnn2-c2ccccc2)nc1C | -7 | -15 | 85* | -23 | -6 | 0
COc1ccccc1OCC(=O)Sc1ccc(C)cc1 | 7 | 3 | 75* | 5 | -14 | -1
CCOC(=O)c1c(C)oc2c1c(C=NCc1ccccn1)c(O)c1ccccc12 | -2 | · | 82* | · | · | ·
COc1cc(C(=O)Nc2ccc(Cl)c(C(F)(F)F)c2)cc(OC)c1OC | 1 | 58 | 50 | 9 | 68 | 2
CCCc1ncc(C(O)c2cccc3ccccc23)n1C (configuration not stated) | 12* | -1 | 29 | 7 | -1 | 19
Cc1ccc(C23CC4CC(CC(NC(=O)NCCN(C)C)(C4)C2)C3)cc1 | -1 | 5 | 21 | 59* | -1 | -106
OC[C@@H](O)C1OC2NC(=S)OC2C1O (some centres not stated) | 0 | -10 | -25 | -35 | -7 | 3
CCCN(CCC)S(=O)(=O)c1ccc(NC(=O)Cc2cccs2)cc1 | 0 | · | 61 | 2 | 0 | -4
CC1CC(=O)Nc2ccccc2N1C(=O)Cn1cnc2ccccc2c1=O (configuration not stated) | -1 | -11 | · | · | 1 | 6
O=C(CSc1nc2c(c(=O)n1-c1ccc(Br)cc1)SCC2)Nc1nccs1 | 6 | -3 | -7 | 3 | 3 | -9
